Source: ChEMBL document CHEMBL1157710, “Identification of triazinoindol-benzimidazolones as nanomolar inhibitors of the Mycobacterium tuberculosis enzyme TDP-6-deoxy-d-xylo-4-hexopyranosid-4-ulose 3,5-epimerase (RmlC)” (Bioorg Med Chem, 2010)
Values after ≈ are worked out from the molar mass of the structure shown. Active and inactive are the calls of the source. No cut-off for these calls is given here.

Key:
[1] = molecular target: T1, dTDP-4-dehydrorhamnose 3,5-epimerase (Mycobacterium tuberculosis (strain CDC 1551 / Oshkosh), UniProt P9WH10); assay: Inhibition of Mycobacterium tuberculosis RmlC expressed in Escherichia coli by spectrophotometry
T1 sequence (P9WH10 whole entry): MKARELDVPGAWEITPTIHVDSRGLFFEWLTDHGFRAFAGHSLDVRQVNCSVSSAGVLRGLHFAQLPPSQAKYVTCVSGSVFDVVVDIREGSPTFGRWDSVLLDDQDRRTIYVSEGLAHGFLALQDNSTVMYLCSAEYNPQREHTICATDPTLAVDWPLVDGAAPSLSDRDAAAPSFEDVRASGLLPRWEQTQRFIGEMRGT
Method in brief: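 96-well absorbance assay at 340 nm (NADPH to NADP) in 200 μl of 50 mM MOPS pH 7.4 with 10% glycerol, 0.01% Triton X-100 and 1 mM MgCl2. Final RmlC 70 nM, RmlD 5 nM, TDP-KDX 200 μM, NADPH 25 μM; compound added in 4 μl DMSO. Reactions were started with RmlC and followed 80 min; IC50 came from initial velocities.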

[2] = system: Mycobacterium tuberculosis; assay: Antimycobacterial activity against Mycobacterium tuberculosis H37Rv by microbroth dilution method; format: functional
[3] = Cytotoxicity against HAEC after 24 hrs; set-up: species or system Homo sapiens
Method in brief: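 Human aortic endothelial cells were seeded at 1000 cells/well in EGM-2 and held 24 hr at 37 °C. They were then exposed 24 hr at 37 °C to a 16-point 2-fold series (final 100 μM to 3 nM) with a DMSO solvent control. Viability was read by CellTiter-Glo luminescence after 10 min, in triplicate.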

[4] = molecular target: T2, dTDP-4-dehydrorhamnose 3,5-epimerase (Mycobacterium tuberculosis (strain CDC 1551 / Oshkosh)) (UniProt P9WH10); assay: Inhibition of Mycobacterium tuberculosis RmlC expressed in Escherichia coli at 5 uM by spectrophotometry
T2 sequence (whole entry): T1 sequence (P9WH10 whole entry)

[5] = molecular target: T2, dTDP-4-dehydrorhamnose 3,5-epimerase (Mycobacterium tuberculosis (strain CDC 1551 / Oshkosh)); assay: Competitive inhibition of Mycobacterium tuberculosis RmlC expressed in Escherichia coli assessed as increase in Km of TDP-KDX
Method in brief: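 Competitive-mode test: TDP-KDX varied 0–100 μM with inhibitor at 0, 0.1, 0.15 and 0.2 μM. Km and Vmax were fitted by non-linear regression. Km(obs) was plotted against inhibitor concentration, and Ki was taken from the slope (Km/Ki, Km as y-intercept).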

[6] = molecular target: T2, dTDP-4-dehydrorhamnose 3,5-epimerase (Mycobacterium tuberculosis (strain CDC 1551 / Oshkosh)); assay: Reversible inhibition of Mycobacterium tuberculosis RmlC expressed in Escherichia coli by time-dependence study
Method in brief: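 RmlD, TDP-KDX and NADPH were added, and the NADPH fluorescence decrease was followed over 200 min. Slopes from the later phase were compared with a no-compound control.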

[7] = molecular target: T2, dTDP-4-dehydrorhamnose 3,5-epimerase (Mycobacterium tuberculosis (strain CDC 1551 / Oshkosh)); assay: Inhibition of Mycobacterium tuberculosis RmlC expressed in Escherichia coli at 0.25 uM by spectrophotometry
[8] = molecular target: T2, dTDP-4-dehydrorhamnose 3,5-epimerase (Mycobacterium tuberculosis (strain CDC 1551 / Oshkosh)); assay: Inhibition of Mycobacterium tuberculosis RmlC expressed in Escherichia coli at 0.5 uM by spectrophotometry
[9] = molecular target: T3, dTDP-4-dehydrorhamnose 3,5-epimerase /dTDP-4-dehydrorhamnose reductase (Mycobacterium tuberculosis (strain ATCC 25618 / H37Rv), UniProt P9WH09+P9WH11); assay: Inhibition of Mycobacterium tuberculosis RmlC/RmlD expressed in Escherichia coli by spectrophotometry
T3 sequence (P9WH09 whole entry): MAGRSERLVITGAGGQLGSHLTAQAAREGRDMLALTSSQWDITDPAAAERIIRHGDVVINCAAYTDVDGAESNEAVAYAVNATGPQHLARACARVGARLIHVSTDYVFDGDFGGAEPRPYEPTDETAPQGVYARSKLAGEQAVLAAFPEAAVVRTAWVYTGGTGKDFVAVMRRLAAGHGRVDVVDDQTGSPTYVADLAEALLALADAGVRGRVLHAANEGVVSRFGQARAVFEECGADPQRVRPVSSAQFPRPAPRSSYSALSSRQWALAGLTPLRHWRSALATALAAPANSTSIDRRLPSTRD
T3 sequence (P9WH11 whole entry): T1 sequence (P9WH10 whole entry)
Method in brief: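 Final RmlC 2.63 × 10−4 μg/μl, RmlD 6.53 × 10−4 μg/μl, NADPH 25 μM, TDP-KDX 200 μM. A 16-point 2-fold series (55 μM to 1.7 nM) was read as the 90-min drop in 340/460 nm fluorescence at 25 °C, in triplicate. IC50 came from a 4-parameter logistic fit.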

O=c1[nH]c2ccccc2n1CCCSc1nnc2c3ccccc3n(Cc3ccccc3)c2n1
IC50 [1]: 2900 nM
MIC [2]: > 50 µg/mL

CCn1c2ccccc2c2nnc(SCCCn3c(=O)[nH]c4ccccc43)nc21
IC50 [3]: 75000 nM
inhibition [4]: 83%
IC50 [1]: 200 nM
Ki [1]: 100 nM
Activity [5]: Active
MIC [2]: 19 µg/mL (≈ 47 µM)
inhibition [6]: Active
inhibition [7]: 52%
inhibition [8]: 72%
IC50 [9]: 398 nM

C=CCn1c2ccccc2c2nnc(SCn3c(=O)[nH]c4ccccc43)nc21
IC50 [1]: 10300 nM

Cn1c2ccccc2c2nnc(SCCCn3c(=O)[nH]c4ccccc43)nc21
IC50 [1]: 500 nM
MIC [2]: 9 µg/mL (≈ 23 µM)

CCn1c2ccccc2c2nnc(S(=O)(=O)CCCn3c(=O)[nH]c4ccccc43)nc21
IC50 [1]: 800 nM

C=CCn1c2ccc(C)cc2c2nnc(SCCCn3c(=O)[nH]c4ccccc43)nc21
IC50 [1]: 20000 nM
MIC [2]: 25 µg/mL (≈ 58.1 µM)

CCCn1c2ccccc2c2nnc(SCCCn3c(=O)[nH]c4ccccc43)nc21
IC50 [1]: 1250 nM
MIC [2]: 9 µg/mL (≈ 21.5 µM)

C=CCn1c2ccccc2c2nnc(S(=O)(=O)CCCn3c(=O)[nH]c4ccccc43)nc21
IC50 [1]: 400 nM

O=c1[nH]c2ccccc2n1CCCSc1nnc2c(n1)[nH]c1ccccc12
IC50 [1]: 3300 nM

C=CCn1c2ccccc2c2nnc(SCCCn3c(=O)[nH]c4ccccc43)nc21
IC50 [1]: 120 nM
Ki [1]: 62 nM
MIC [2]: 13 µg/mL (≈ 31.2 µM)
